Measurements taken from ChEMBL document CHEMBL4680335, “Synthesis, anticancer and antimicrobial evaluation of new benzofuran based derivatives: PI3K inhibition, quorum sensing and molecular modeling study” (Bioorg Med Chem, 2021).
Converted amounts (≈) assume the structure as drawn.

Test system: HepG2
Assay: Antiproliferative activity against human HepG2 cells assessed as reduction in cell growth
Type: functional, cell-based
Details: not given

| Compound | IC50 |
| --- | --- |
| C/C(=N\Nc1nc(-c2ccc(Cl)cc2)cs1)c1cc2ccccc2o1 | 23.2 µM |
| COc1ccc(/N=N/C(C=O)=C(/O)c2cc3ccccc3o2)cc1 | 42.1 µM |
| CN1CCN(C(=S)Cc2cc3ccccc3o2)CC1 | 64.5 µM |
| COc1ccc(-c2csc(N/N=C(\C)c3cc4ccccc4o3)n2)cc1 | 15.7 µM |
| C/C(=N\Nc1nc(-c2ccc(Br)cc2)cs1)c1cc2ccccc2o1 | 27.7 µM |
| COc1ccc(C(=O)CSC(=S)N/N=C(\C)c2cc3ccccc3o2)cc1 | 31.9 µM |
| Cc1ccc(/N=N/C(C=O)=C(/O)c2cc3ccccc3o2)cc1 | 46.8 µM |
| C/C(=N\Nc1nc(-c2cc3ccccc3o2)cs1)c1cc2ccccc2o1 | 21.2 µM |

Test system: MCF7
Assay: Antiproliferative activity against human MCF7 cells assessed as reduction in cell growth
Type: functional, cell-based
Details: not given

| Compound | IC50 |
| --- | --- |
| C/C(=N\Nc1nc(-c2ccc(Cl)cc2)cs1)c1cc2ccccc2o1 | 29.9 µM |
| CN1CCN(C(=S)Cc2cc3ccccc3o2)CC1 | 73.5 µM |
| COc1ccc(-c2csc(N/N=C(\C)c3cc4ccccc4o3)n2)cc1 | 18.9 µM |
| C/C(=N\Nc1nc(-c2ccc(Br)cc2)cs1)c1cc2ccccc2o1 | 33.2 µM |
| COc1ccc(C(=O)CSC(=S)N/N=C(\C)c2cc3ccccc3o2)cc1 | 38.4 µM |
| Cc1ccc(/N=N/C(C=O)=C(/O)c2cc3ccccc3o2)cc1 | 58.6 µM |
| C/C(=N\Nc1nc(-c2cc3ccccc3o2)cs1)c1cc2ccccc2o1 | 25.6 µM |

Test system: HeLa
Assay: Antiproliferative activity against human HeLa cells assessed as reduction in cell growth
Type: functional, cell-based
Details: not given

| Compound | IC50 |
| --- | --- |
| C/C(=N\Nc1nc(-c2ccc(Cl)cc2)cs1)c1cc2ccccc2o1 | 26.6 µM |
| COc1ccc(-c2csc(N/N=C(\C)c3cc4ccccc4o3)n2)cc1 | 18.7 µM |
| C/C(=N\Nc1nc(-c2ccc(Br)cc2)cs1)c1cc2ccccc2o1 | 32.7 µM |
| COc1ccc(C(=O)CSC(=S)N/N=C(\C)c2cc3ccccc3o2)cc1 | 46.9 µM |
| C/C(=N\Nc1nc(-c2cc3ccccc3o2)cs1)c1cc2ccccc2o1 | 24.1 µM |

Test system: PC-3
Assay: Antiproliferative activity against human PC3 cells assessed as reduction in cell growth
Type: functional, cell-based
Details: not given

| Compound | IC50 |
| --- | --- |
| C/C(=N\Nc1nc(-c2ccc(Cl)cc2)cs1)c1cc2ccccc2o1 | 38.1 µM |
| COc1ccc(/N=N/C(C=O)=C(/O)c2cc3ccccc3o2)cc1 | 56.3 µM |
| CN1CCN(C(=S)Cc2cc3ccccc3o2)CC1 | 83.8 µM |
| COc1ccc(-c2csc(N/N=C(\C)c3cc4ccccc4o3)n2)cc1 | 28.9 µM |
| C/C(=N\Nc1nc(-c2ccc(Br)cc2)cs1)c1cc2ccccc2o1 | 45.2 µM |
| COc1ccc(C(=O)CSC(=S)N/N=C(\C)c2cc3ccccc3o2)cc1 | 73.3 µM |
| Cc1ccc(/N=N/C(C=O)=C(/O)c2cc3ccccc3o2)cc1 | 62 µM |
| C/C(=N\Nc1nc(-c2cc3ccccc3o2)cs1)c1cc2ccccc2o1 | 34.2 µM |

Test system: Staphylococcus aureus
Assay: Antibacterial activity against Staphylococcus aureus ATCC 29213 assessed as diameter of zone inhibition at 5 mg/ml incubated for 24 hrs by agar plate diffusion method
Type: functional
Details: read-out: DIZ
Procedure, shortened: (§1)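 Cup (well) agar diffusion in Mueller Hinton agar. Overnight MH broth culture diluted to 0.5 McFarland; 20 μL mixed into MH agar at 50 °C, poured into 9-cm plates. Wells cut with a cork borer and filled with 100 μL compound in DMSO (final 5 mg/mL). DMSO as negative control, ampicillin/clavulanic acid as reference. 37 °C, 24 h; inhibition zone diameter in mm.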

| Compound | zone of inhibition at 5000 µg/mL |
| --- | --- |
| COc1ccc(/N=N/C(C=O)=C(/O)c2cc3ccccc3o2)cc1 | 7 mm |
| Cc1ccc(/N=N/C(C=O)=C(/O)c2cc3ccccc3o2)cc1 | 6 mm |

Test system: Bacillus cereus
Assay: Antibacterial activity against Bacillus cereus UW85 assessed as diameter of zone inhibition at 5 mg/ml incubated for 24 hrs by agar plate diffusion method
Type: functional
Details: read-out: DIZ
Procedure, shortened: as §1

| Compound | zone of inhibition at 5000 µg/mL |
| --- | --- |
| COc1ccc(/N=N/C(C=O)=C(/O)c2cc3ccccc3o2)cc1 | 5 mm |

Test system: Pseudomonas aeruginosa
Assay: Antibacterial activity against Pseudomonas aeruginosa PAO1 assessed as diameter of zone inhibition at 5 mg/ml incubated for 24 hrs by agar plate diffusion method
Type: functional
Details: read-out: DIZ
Procedure, shortened: as §1

| Compound | zone of inhibition at 5000 µg/mL |
| --- | --- |
| COc1ccc(C(=O)CSC(=S)N/N=C(\C)c2cc3ccccc3o2)cc1 | 8 mm |
| Cc1ccc(/N=N/C(C=O)=C(/O)c2cc3ccccc3o2)cc1 | 10 mm |

Test system: Candida albicans
Assay: Antifungal activity against Candida albicans CS35 assessed as diameter of zone inhibition at 5 mg/ml incubated for 24 hrs by agar plate diffusion method
Type: functional
Details: read-out: DIZ
Procedure, shortened: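 Cup diffusion using Sabouraud's medium for C. albicans. 100 μL compound in DMSO (5 mg/mL) per well, DMSO as negative control, fluconazole as reference. 37 °C, 24 h; inhibition zone diameter in mm.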

| Compound | zone of inhibition at 5000 µg/mL |
| --- | --- |
| COc1ccc(C(=O)CSC(=S)N/N=C(\C)c2cc3ccccc3o2)cc1 | 5 mm |

Test system: not listed separately
Assay: Inhibition of quorum sensing in Chromobacterium violaceum ATCC 12472 assessed as inhibition zone at 5 mg/ml incubated for 48 hrs by well diffusion method
Type: functional
Details: read-out: IZ
Procedure, shortened: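 Chromobacterium violaceum ATCC 12472 grown in LB broth at 28 °C, 48 h. 50 μL inoculated into 5 ml soft LB agar and overlaid on LB agar plates. Wells received 100 μL compound in DMSO (5 mg/ml); DMSO as negative control. 28 °C, 48 h. Growth-inhibition radius r1 and pigment-plus-growth radius r2 measured; QS inhibition = r2 − r1 (mm).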

| Compound | zone of inhibition at 5000 µg/mL |
| --- | --- |
| COc1ccc(-c2csc(N/N=C(\C)c3cc4ccccc4o3)n2)cc1 | 3 mm |
| C/C(=N\Nc1nc(-c2cc3ccccc3o2)cs1)c1cc2ccccc2o1 | 2 mm |

Test system: Staphylococcus aureus
Assay: Antibacterial activity against Staphylococcus aureus ATCC 29213 assessed as reduction in bacterial growth incubated for 18 hrs by two-fold serial dilution method
Type: functional
Details: not given
Procedure, shortened: (§2)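 Broth microdilution per CLSI 2015. Selection: compounds active in agar diffusion. Twofold (1:1) dilutions in 0.1 ml MH broth; inoculum 5 × 10^6 CFU/ml diluted suspension. Ampicillin/clavulanic acid as positive control.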

| Compound | MIC |
| --- | --- |
| COc1ccc(/N=N/C(C=O)=C(/O)c2cc3ccccc3o2)cc1 | 128 µg/mL (≈ 397 µM) |
| Cc1ccc(/N=N/C(C=O)=C(/O)c2cc3ccccc3o2)cc1 | 128 µg/mL (≈ 418 µM) |

Test system: Bacillus cereus
Assay: Antibacterial activity against Bacillus cereus UW85 assessed as reduction in bacterial growth incubated for 18 hrs by two-fold serial dilution method
Type: functional
Details: not given
Procedure, shortened: as §2

| Compound | MIC |
| --- | --- |
| COc1ccc(/N=N/C(C=O)=C(/O)c2cc3ccccc3o2)cc1 | 265 µg/mL (≈ 822 µM) |
| Cc1ccc(/N=N/C(C=O)=C(/O)c2cc3ccccc3o2)cc1 | 256 µg/mL (≈ 836 µM) |

Test system: Pseudomonas aeruginosa
Assay: Antibacterial activity against Pseudomonas aeruginosa PAO1 assessed as reduction in bacterial growth incubated for 18 hrs by two-fold serial dilution method
Type: functional
Details: not given
Procedure, shortened: as §2

| Compound | MIC |
| --- | --- |
| COc1ccc(C(=O)CSC(=S)N/N=C(\C)c2cc3ccccc3o2)cc1 | 512 µg/mL (≈ 1280 µM) |
| Cc1ccc(/N=N/C(C=O)=C(/O)c2cc3ccccc3o2)cc1 | 512 µg/mL (≈ 1670 µM) |

Test system: Candida albicans
Assay: Antifungal activity against Candida albicans CS35 assessed as reduction in fungal growth incubated for 18 hrs by two-fold serial dilution method
Type: functional
Details: not given
Procedure, shortened: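 Broth microdilution per CLSI M27-A3/M38-A2. Selection: compounds active in agar diffusion. Twofold (1:1) dilutions in 0.1 ml yeast peptone dextrose medium; fluconazole as positive control.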

| Compound | MIC |
| --- | --- |
| COc1ccc(C(=O)CSC(=S)N/N=C(\C)c2cc3ccccc3o2)cc1 | 256 µg/mL (≈ 642 µM) |
